Measured values from paper PMC3567311 (ACS chemical biology, 2012).
Where two headings read alike, the source gives them in different places.

Legend:
Kvβ2 [1] = target: T1, Kvβ2 (Rattus norvegicus, UniProt P62483, W272A); format: binding
T1 sequence (P62483 36-361 W272A): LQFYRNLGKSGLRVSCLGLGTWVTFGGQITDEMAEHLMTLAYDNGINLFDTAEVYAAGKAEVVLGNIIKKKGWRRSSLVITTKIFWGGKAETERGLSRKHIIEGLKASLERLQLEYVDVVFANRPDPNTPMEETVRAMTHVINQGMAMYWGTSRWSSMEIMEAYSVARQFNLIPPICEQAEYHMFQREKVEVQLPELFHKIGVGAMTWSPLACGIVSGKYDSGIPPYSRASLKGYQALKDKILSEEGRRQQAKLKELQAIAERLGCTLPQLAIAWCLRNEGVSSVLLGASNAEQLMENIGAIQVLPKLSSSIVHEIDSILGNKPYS

Kvβ1 [2] = target: T2, Kvβ1 (Rattus norvegicus, UniProt P63144, C7A); experiment: inside-out patch clamp dose-response; format: cell-based
Outline: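 Inside-out patches from Xenopus oocytes injected with mixed mRNAs of rat Kv1.1 and rat Kvβ1 (Cys7→Ala), or with a Kvβ1-Kv1.1 fused chimera. Currents elicited by stepping from −80 mV to +60 mV for 400 ms. Test compound was dissolved in DMSO, diluted into internal buffer (final 1% DMSO) and perfused at several concentrations. ΔIss = rise in steady-state current as a fraction of initial inactivating current. EC50 taken from the dose-response curve.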

Kvβ1 [3] = target: T2, Kvβ1; experiment: inside-out patch clamp dose-response; format: cell-based; remark: listed apart in the source
Kvβ2 [4] = target: T1, Kvβ2; experiment: scintillation proximity assay, competition with 3H-cortisone; conditions: read-out: % reduction of cortisone binding at 250 μM
Kvβ2 [5] = target: T1, Kvβ2; experiment: as above; conditions: read-out: % reduction of cortisone binding at 250 μM; remark: listed apart in the source

T2 sequence (P63144 whole entry C7A, the tested form may be a part): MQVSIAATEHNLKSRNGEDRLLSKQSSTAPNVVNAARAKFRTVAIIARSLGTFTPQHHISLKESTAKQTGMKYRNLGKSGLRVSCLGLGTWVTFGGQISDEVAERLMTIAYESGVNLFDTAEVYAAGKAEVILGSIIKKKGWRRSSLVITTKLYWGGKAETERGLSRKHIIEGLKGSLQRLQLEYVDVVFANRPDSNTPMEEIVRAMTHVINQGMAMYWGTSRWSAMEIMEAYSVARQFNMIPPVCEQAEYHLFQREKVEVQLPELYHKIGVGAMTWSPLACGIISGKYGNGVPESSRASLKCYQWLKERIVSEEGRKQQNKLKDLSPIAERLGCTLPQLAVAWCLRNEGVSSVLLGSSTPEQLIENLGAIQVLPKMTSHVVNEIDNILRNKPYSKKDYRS
T2 sequence (P10499 whole entry partner, the tested form may be a part): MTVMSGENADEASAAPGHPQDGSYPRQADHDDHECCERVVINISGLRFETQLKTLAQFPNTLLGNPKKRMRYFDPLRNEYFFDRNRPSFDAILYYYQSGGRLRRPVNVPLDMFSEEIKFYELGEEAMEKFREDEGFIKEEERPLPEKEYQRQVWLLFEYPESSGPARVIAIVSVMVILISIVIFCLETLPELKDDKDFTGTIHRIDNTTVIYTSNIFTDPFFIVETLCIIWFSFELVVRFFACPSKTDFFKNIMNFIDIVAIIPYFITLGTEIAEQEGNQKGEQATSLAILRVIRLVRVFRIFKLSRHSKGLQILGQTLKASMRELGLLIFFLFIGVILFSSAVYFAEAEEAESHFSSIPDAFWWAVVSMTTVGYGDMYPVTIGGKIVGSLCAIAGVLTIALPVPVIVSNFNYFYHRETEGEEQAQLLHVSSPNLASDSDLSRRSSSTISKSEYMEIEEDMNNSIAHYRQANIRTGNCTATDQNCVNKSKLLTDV

Compound | Ki (Kvβ2 [1]) [µM] | EC50 (Kvβ1 [2]) [µM] | EC50 (Kvβ1 [3]) [µM] | inhibition at 250 µM (Kvβ2 [4]) [%] | inhibition at 250 µM (Kvβ2 [5]) [%]
C[C@]12CCC(=O)C=C1CC[C@@H]1[C@@H]2C(=O)C[C@@]2(C)[C@H]1CC[C@]2(O)C(=O)CO [cortisone] | 30 ± 10 | 46 |  |  | 
CCC(=O)O[C@]1(C(=O)SCF)[C@H](C)C[C@H]2[C@@H]3C[C@H](F)C4=CC(=O)C=C[C@]4(C)[C@@]3(F)[C@@H](O)C[C@@]21C [fluticasone propionate] |  |  | 0.037 ± 0.0011 | 98 ± 0.1 | 
CC(=O)OCC(=O)[C@@]1(O)CC[C@H]2[C@@H]3CCC4=CC(=O)CC[C@]4(C)[C@H]3C(=O)C[C@@]21C [cortisone 21-acetate] |  |  | 9 ± 1.1 |  | 95 ± 0.2
